Not all results are given here.
PGC1a acetyl up: compounds raising PGC1a acetylation signal, primary screen, PGC1a modulator project, cell-based, U2OS, AlphaScreen, signal-increasing mode; overnight; activation, % at 15.6 µM; 350,000 tested, 0.21% active; AID 651723, 2012;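 active means every replicate reaching activation of at least 50%, whatever the mean replicate activation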;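 further: hits raise the AlphaScreen acetylation signal above neutral controls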
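System: flag-PGC1a/GCN5 U2OS cells / Input: 7000 cells/well / Compound: single test concentration per compound / Incubation: overnight compound treatment, 37 °C / Technique: AlphaScreen on lysates with anti-acetyl-lysine antibody, acceptor and donor beads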
* = called active by the depositor.

SMILES	PGC1a acetyl up
Cc1ccc(N)cc1S(=O)(=O)N(C)C	-46
Cc1cccc(C)c1NC(=O)C(NC(=O)c1ccccn1)c1ccc([N+](=O)[O-])cc1 (configuration not stated)	-42
CC(C)(C)Cc1nnc(NS(=O)(=O)c2ccc(F)cc2)s1	-43
O=C(CNc1cccc2ccccc12)N/N=C/C(Br)=C/c1ccccc1	213*
CCOC(=O)C1=CC[C@@H](c2ccc(OC)cc2)N(S(=O)(=O)c2ccc(C)cc2)[C@H]1CC	90*
C[C@@H]1CN([C@@H](C)CO)C(=O)c2cc(NC(=O)Nc3cccc4ccccc34)ccc2O[C@@H](C)CCCCO[C@H]1CN(C)C(=O)NC1CCCCC1	-42
CCOC(=O)CN1C(=N)N(c2nc(NC(C)C)nc(OC)n2)CC1=O	-45
CCN1CCN(Cc2ccc(NC(=O)c3ccc(C)c(NC(=O)c4cncc(-c5cccs5)c4)c3)cc2C(F)(F)F)CC1	-69
Cc1ccc(CCC(=O)Nc2ccc(Cl)cc2)o1	-72
Cc1sc2ncnc(N3CCC(C(=O)NNC(=O)COc4ccc(Cl)cc4)CC3)c2c1C	-46
Cc1cc(C)c(NC(=O)c2ccc(S(=O)(=O)N(C)C)cc2)c(C)n1	-50
Cc1cccc(C(=O)O/N=C/c2c(Cl)n(C)c3ccccc23)c1	1
NC(=O)c1ccc(NC(=O)C#Cc2ccccc2)cc1	203*
CCCN(C)C[C@H]1Oc2cc(C#C[C@@H](C)O)ccc2S(=O)(=O)N([C@@H](C)CO)C[C@H]1C	-54
Cn1cc(C(=O)N/N=C/C(Br)=C\c2ccccc2)ccc1=O	128*
CC(c1ccccc1)C1CC(=O)N(c2ccc([N+](=O)[O-])cc2)C1=O (configuration not stated)	-41
CCCCC(=O)Nc1ccc(NC(=O)c2cccs2)cn1	-49
COc1ccccc1C(=O)Nc1nnc(CCc2ccccc2)s1	69*
Cc1cccc(S(=O)(=O)N2C[C@@H]3N[C@H](C2)C3c2ccc(-c3ccccc3C)cc2)c1 (some centres not stated)	166*
CSc1nc2nccc(/C=C\c3ccccc3)n2n1	-50
C[C@@H]1CN([C@H](C)CO)C(=O)c2cccc(NC(=O)c3ccc(-c4nccs4)cc3)c2O[C@@H]1CN(C)Cc1ccc(C(=O)Nc2ccccc2N)cc1	-51
NCCCCCC(=O)O	-51
O=C(NCc1ccccc1)C1Cc2c(-c3ccc4c(c3)OCO4)ccnc2O1 (configuration not stated)	133*
COc1cccc2sc(Nc3nc(-c4ccccn4)cs3)nc12	60*
Cc1ccc2nsnc2c1S(=O)(=O)N(Cc1ccco1)Cc1cc2cccc(C)c2[nH]c1=O	-47
SMILES	PGC1a acetyl up
COc1ccc(C(=O)Nc2cc(Cl)ccc2-n2cncn2)c(OC)c1OC	-47
CCCCN(C)C1CCN(C(=S)Nc2cccc(OC)c2)CC1	-52
C[C@H](CO)N1C[C@H](C)[C@@H](CN(C)Cc2ccccc2F)Oc2ncc(Br)cc2C1=O	-64
CN(C)c1ccc(C(=O)NC2(N3CCC3=O)CCCC2)cc1	-50
Cc1cnc2c(C(=O)O)cnn2c1	-52
CC(C)NC(=O)Nc1ccc2c(c1)C(=O)N([C@@H](C)CO)C[C@@H](C)[C@@H](CN(C)S(=O)(=O)c1ccccc1)OCCCC[C@H](C)O2	-105
O=C(O)CC1S/C(=N/N=C/c2ccc(Br)cc2)N(c2ccccc2)C1=O (configuration not stated)	-75
O=C(CCNNC(=O)c1ccncc1)NCc1ccccc1	-51
Oc1ccc(C2CNCCc3c2cc(O)c(O)c3Cl)cc1 (configuration not stated)	-42
Cn1c(SC2=CS(=O)(=O)c3ccccc32)nc2ccccc21	260*
C[C@@H]1CN([C@@H](C)CO)C(=O)c2cccc(NC(=O)c3ccc(-c4nccs4)cc3)c2O[C@@H]1CN(C)C(=O)Nc1ccc(C(F)(F)F)cc1	-55
O=[N+]([O-])c1ccc(S(=O)(=O)c2cccc(C(F)(F)F)c2)nc1	172*
C[C@@H]1CN([C@@H](C)CO)C(=O)CCCn2cc(nn2)CO[C@H]1CN(C)Cc1ccc2c(c1)OCO2	-59
Cc1c(Cl)cccc1Nc1ncccc1C(=O)O	-56
Fc1cccc(-c2ccc([C@@H]3[C@@H]4CN(Cc5nccs5)C[C@H]3N4)cc2)c1	75*
Cc1ccccc1Oc1cc(-n2ncc(Cl)c(Cl)c2=O)ncn1	-69
CN(Cc1cnc2nc(N)nc(N)c2n1)c1ccc(C(=O)N[C@@H](CCC(=O)O)C(=O)O)cc1	-43
COc1ccc(NC(=O)N[C@@H]2CC[C@H](CCn3cc(-c4ccccc4F)nn3)O[C@@H]2CO)cc1	-48
COc1ccc(S(=O)(=O)NCCC(=O)NCc2ccc(F)cc2)cc1	-80
COc1ccc2cc3cc(C(=O)NCc4cccs4)oc3nc2c1	70*
Cc1ccc(O)c(C(=O)c2cnc3c(c2)CN(CCC(C)C)C(=O)N3)c1	70*
CCOc1cc(/C=N/N=C(N)N)ccc1OCc1ccc(Cl)cc1	-56
